Rows were chosen to be rich in hits. Some 4.6% of all compounds tested hit in one or more screens of this group.
NCF1 inh: inhibitors of human p47phox binding | P14598 | actives 0.53% (n = 220,000) | p47phox/p22phox peptide binding, fluorescence polarization, 2 h | inhibition, % at 24.7 µM;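 active = inhibition above about 30%, limit read from the data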;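 also: 0% = p47phox with labelled peptide and 100% = labelled peptide alone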
Target sequence (P14598 whole entry, looked up): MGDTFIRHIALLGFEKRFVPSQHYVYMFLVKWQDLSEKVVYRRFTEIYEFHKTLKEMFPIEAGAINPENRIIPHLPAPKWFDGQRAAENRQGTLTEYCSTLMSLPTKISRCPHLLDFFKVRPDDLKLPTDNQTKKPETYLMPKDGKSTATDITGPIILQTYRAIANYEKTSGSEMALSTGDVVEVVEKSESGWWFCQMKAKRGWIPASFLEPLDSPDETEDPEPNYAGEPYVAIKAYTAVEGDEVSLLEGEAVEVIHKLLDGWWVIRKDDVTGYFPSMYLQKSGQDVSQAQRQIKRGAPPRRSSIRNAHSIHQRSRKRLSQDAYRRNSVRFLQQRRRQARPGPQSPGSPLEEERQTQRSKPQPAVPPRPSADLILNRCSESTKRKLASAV
RAM network inh: inhibitors of the yeast RAM network; inhibition, % at 50 µM; S. cerevisiae dse1pr::URA3 reporter, 5-FOA growth OD615, 2 d; analog-sensitive cbk1-as2 kinase mutant strain; actives 1.8% (n = 190,000); AID 868;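 active = inhibition above a set limit, 3 SD over mean compound inhibition, cut at about 8.4% in these data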;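 also: 0% = DMSO-only wells with no growth and 100% = 10 µM 1-NA-PP1 full growth; inhibition rescues growth on 5-FOA so higher OD means more RAM inhibition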
WT yeast gro inh: growth inhibition of WT yeast, mitochondrial fusion screen. inhibition, % at 10 µM. mitochondrial fusion phenotypic screen, WT strain. actives 2.1% (n = 190,000). AID 1362; in the data active = inhibition above about 58%; tested in S. cerevisiae
Arbovirus anti: antivirals against arbovirus infection; actives 0.37% (n = 200,000); AID 1251; arbovirus infection cell-based antiviral screen; inhibition, % at 10 µM; in the data active = inhibition above about 30%
Biofilm kill mix: mixture kills Candida albicans biofilm cells | inhibition, % at 7.6 µM | C. albicans biofilm persisters + clotrimazole, fluorescence viability; primary screen in compound mixtures of four per well | AID 1242 | actives 0.02% (n = 120,000);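 active = inhibition above 30.3% in the primary screen of four-compound pools, then above 30% when the compound was retested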;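 also: compounds exposed to preformed 24 h biofilms for 48 h; 0% = untreated biofilm control and 100% = clotrimazole plus chlorhexidine kill blank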
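Test system: C. albicans biofilms. Buffer or medium: RPMI/MOPS medium, pH 7.0. Timing: 48 h compound exposure at 37 °C. Technique: Alamar Blue fluorescence. Evaluation: percent inhibition of biofilm viability.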
Hck-Nef inh: blocks Nef-activated human Hck kinase; P08631; Recombinant Hck-YEEI plus Nef, Z-Lyte FRET kinase assay; inhibition, % at 20 µM; actives 0.68% (n = 220,000); AID 463187;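 active = Hck-Nef kinase inhibition above about 50%, limit read from the data; inactive = inhibition below that limit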;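 also: 0% = DMSO with Hck plus Nef and 100% = Hck alone without Nef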
Active calls of the source: *; · = no result given.

SMILES	NCF1 inh	RAM network inh	WT yeast gro inh	Arbovirus anti	Biofilm kill mix	Hck-Nef inh
O=C(Nc1cccc(NC(=O)c2cccs2)c1)c1ccc([N+](=O)[O-])o1	-5	·	·	·	19	26
O=C(NCC1CCN(c2ccc(S(=O)(=O)N3CCOCC3)cc2)CC1)c1ccc(Cl)cc1	-12	3	14	-4	·	-1
CCN1/C(=C2\OC(=S)N(C)C2=O)C=Cc2ccccc21	-84	4	13	-1	18	-1
COc1ccc(O)c(/C=N/NC(=S)Nc2cccc(S(=O)(=O)N(C)C)c2)c1	-27	3	5	-34	13	-2
COc1ccc(C(=O)/C=C/C(=O)N(CC(=O)NC2CCCCC2)Cc2ccccc2)c(O)c1	30*	3	41	-40	3	44
CCCn1c(N)c(C(=O)CN2CCc3ccccc3C2)c(=O)n(C)c1=O	·	2	-2	6	16	6
N#Cc1c(-c2c(Cl)cccc2Cl)noc1/C=C/Nc1ccc(C(=O)O)cc1	-6	8.6*	-5	30	16	39
O=C(CCSc1nc(-c2ccco2)cc(C(F)(F)F)n1)NCCc1ccccc1	-26	9.9*	6	-3	·	1
O=C(/C=C/c1ccco1)Nc1cccc(NC(=O)/C=C/c2ccco2)n1	-33	1	59*	7	11	10
O=C(CN1CCN(S(=O)(=O)c2ccccc2)CC1)Nc1ccc(Cl)c(Cl)c1	-26	2	-18	-31	·	-3
O=C(Nc1cccc([N+](=O)[O-])c1)c1cccc(C(=O)Nc2cccc([N+](=O)[O-])c2)c1	41*	·	·	·	1	-12
CCn1nc(C)c(NC(=O)c2ccc(Cl)cc2)c1C	-2	2	-5	8	11	19
Cc1ccccc1CN1CCN(S(=O)(=O)c2cccs2)CC1	-11	0	8	4	5	23
COc1ccc(NC(=O)c2cccc(S(=O)(=O)Nc3ccc(Br)cc3)c2)cn1	-26	2	27	10	11	1
COC(=O)CN(c1ccc2c(c1)OCCO2)S(=O)(=O)c1ccccc1	-17	2	73*	7	·	-1
COC(=O)Cc1cc(=O)oc2cc(O)ccc12	3	3	-12	-2	21	102*
Cc1nc(NC(=O)c2ccccc2)sc1-c1csc(Nc2cccc(F)c2)n1	-30	3	80*	-28	·	1
COc1ccccc1N(Cc1cc(=O)[nH]c2ccccc12)C(=O)c1ccccc1	-8	·	·	·	22	18
O=C(Nc1ccc(Cl)c(Cl)c1)Nc1ccc(Br)cc1F	-20	7	81*	-5	12	0
CCOc1cc(/C=C/c2ccc3cccc([N+](=O)[O-])c3n2)ccc1O	-7	1	26	-3	7	-3
COc1ccc(-c2nnc(SC(C)C(=O)NNC(=O)c3ccc(C)cc3)o2)cc1 (centres undefined)	-5	0	6	-17	-1	2
Cc1nc(Cl)sc1C(=O)Nc1cccc2ccccc12	-7	0	-12	-6	3	4
COc1ccc(-c2cc(C(F)(F)F)nc(N3CCN(C)CC3)n2)cc1	-7	1	11	-2	·	-1
Fc1ccc(CSc2nncn2NCc2ccc3c(c2)OCO3)cc1	103*	0	-9	2	·	1
COc1cc(OC)nc(Oc2ccccc2C(=O)Oc2ccc(C)cc2)n1	0	9.5*	63	2	·	1
SMILES	NCF1 inh	RAM network inh	WT yeast gro inh	Arbovirus anti	Biofilm kill mix	Hck-Nef inh
O=[N+]([O-])c1ccc(Nc2nc(NC3CCCCC3)nc(N3CCCC3)n2)cc1	-9	7	77*	-9	14	14
Cc1cc(NC(=O)CCl)n(-c2nc3ccccc3s2)n1	-11	1	-31	11	-3	59*
CC(C)Cc1nnc(NC(=O)CSc2nc(-c3ccccc3)cc(=O)[nH]2)s1	-22	0	8	13	9	2
Cc1ccccc1S(=O)(=O)Nc1ncnc2scc(-c3ccccc3)c12	-12	4	44	58*	10	2
c1ccc(-c2nc3ccccn3c2NC2CCCC2)nc1	-3	2	68*	-32	22	21
Nc1[nH]n2c(=O)c3c(nc2c1N=Nc1ccccc1)CCCC3	-18	5	80*	-15	·	1
COc1ccc(N=C2S/C(=C\c3ccc(N4CCOCC4)o3)C(=O)N2CCc2c[nH]c3ccccc23)cc1	-70	6	31	-31	·	2
CCCOC(=O)c1ccc(NC(=O)/C=C/c2cccs2)cc1	-32	10*	41	-7	5	4
CC1CCCC(NC(=O)COC(=O)c2ccccc2NC(=O)c2ccco2)C1C (centres undefined)	-26	5	-2	0	·	17
CC(C)(C)c1ccc(N/N=C(\C#N)S(=O)(=O)C(C)(C)C)cc1	-4	3	5	34*	12	7
CC(C)CCn1nnnc1CN1CCN(c2ccccc2)CC1	-1	1	-16	8	11	21
CC(C)Cc1csc(NC(=O)c2ccc(Cl)cc2)c1C(=O)O	-38	5	2	22	19	3
CNc1nc(N(C)C)nc(N(C)C)n1	4	-1	-1	-8	13	-1
O=[N+]([O-])c1ccc(Oc2cccc3cccnc23)c([N+](=O)[O-])c1	-1	0	63*	8	21	15
CCOc1nsc(OCC)n1	6	·	·	·	16	10
CCCCC(CC)C(=O)N1CCN(C(=O)c2ccco2)CC1 (centres undefined)	-3	-1	5	14	15	17
CN1CCN(CCCNC(=O)c2ccc(/C=C3/Sc4ccccc4N(Cc4cccc(Cl)c4)C3=O)cc2)CC1	78*	-2	97*	-30	5	-9
COc1ccc(CC(=O)NCc2nnc(SCC(=O)Nc3nccs3)n2-c2ccccc2)cc1	-10	4	10	1	·	18
Cc1ccc(S(=O)(=O)c2nc(NN(C)C)sc2Cl)cc1	6	0	20	12	27	-31
CCCCCCC1CCC(c2nc(-c3ccncc3)no2)CC1 (centres undefined)	-8	0	79*	21	·	0
CNC(=O)c1sc(N2N=C3/C(=C/c4ccccc4)CCCC3C2c2ccccc2)nc1C (centres undefined)	-4	9.9*	-1	-22	·	-2
Cc1ccc(NCc2nc3ccccc3n2CCOc2ccccc2)cc1	-17	-1	63*	14	10	4
CC(C)(C)NC(=O)COC(=O)c1ccc(NC(=O)CC#N)cc1	-15	3	-12	5	9	22
O=C(OCc1csc(-c2ccccc2)n1)c1ccc(O)cc1	-18	-1	1	-2	9	1
CC(NS(=O)(=O)c1ccc(Br)cc1)C(=O)NCc1ccco1 (centres undefined)	2	0	11	8	11	12
Cc1cccc(NC(=S)NC2CCCCC2)n1	·	1	68*	9	3	1
O=S1(=O)c2ccccc2N=NN1Cc1ccc(Cl)c(Cl)c1	15	0	-5	14	·	1

Screening results as filed in PubChem BioAssay.
